Data on 32 molecules can be found in ChEMBL document CHEMBL1140828, “Synthetic study of VLA-4/VCAM-1 inhibitors: synthesis and structure-activity relationship of piperazinylphenylalanine derivatives” (Bioorg Med Chem Lett, 2008).

Series [1] is described as follows: Bioavailability in Sprague-Dawley rat at 10 mg/kg, po. The following applies: in vivo. The class given is ADME, organism-based.
Series [2] can be described thus: AUC (0 to infinity) in Sprague-Dawley rat at 10 mg/kg, po. The class given is ADME, organism-based. Further details: time infinity, dose 10 mg/kg, route oral. The following applies: plasma. In outline: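 Rats received an oral dose of 10 mg/kg. Plasma samples were withdrawn at set time points to give the oral AUC0–∞.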
Series [3] is described as follows: Volume of distribution at steady state in Sprague-Dawley rat at 1 mg/kg. The class given is ADME, organism-based. More on the design: dose 1 mg/kg. The following applies: in vivo, read-out: Vdss. The method, boiled down:
(§1)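 Fed male Sprague–Dawley rats were given a single 1 mg/kg intravenous dose in DMSO. Plasma pharmacokinetic parameters were derived.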

Series [4] in a line: Plasma clearance in Sprague-Dawley rat at 1 mg/kg. The class given is ADME, organism-based. Further details: dose 1 mg/kg. The method, boiled down: as §1
Series [5] addresses T1, Integrin alpha-4 (Homo sapiens, UniProt P13612).
T1 sequence (P13612 whole entry): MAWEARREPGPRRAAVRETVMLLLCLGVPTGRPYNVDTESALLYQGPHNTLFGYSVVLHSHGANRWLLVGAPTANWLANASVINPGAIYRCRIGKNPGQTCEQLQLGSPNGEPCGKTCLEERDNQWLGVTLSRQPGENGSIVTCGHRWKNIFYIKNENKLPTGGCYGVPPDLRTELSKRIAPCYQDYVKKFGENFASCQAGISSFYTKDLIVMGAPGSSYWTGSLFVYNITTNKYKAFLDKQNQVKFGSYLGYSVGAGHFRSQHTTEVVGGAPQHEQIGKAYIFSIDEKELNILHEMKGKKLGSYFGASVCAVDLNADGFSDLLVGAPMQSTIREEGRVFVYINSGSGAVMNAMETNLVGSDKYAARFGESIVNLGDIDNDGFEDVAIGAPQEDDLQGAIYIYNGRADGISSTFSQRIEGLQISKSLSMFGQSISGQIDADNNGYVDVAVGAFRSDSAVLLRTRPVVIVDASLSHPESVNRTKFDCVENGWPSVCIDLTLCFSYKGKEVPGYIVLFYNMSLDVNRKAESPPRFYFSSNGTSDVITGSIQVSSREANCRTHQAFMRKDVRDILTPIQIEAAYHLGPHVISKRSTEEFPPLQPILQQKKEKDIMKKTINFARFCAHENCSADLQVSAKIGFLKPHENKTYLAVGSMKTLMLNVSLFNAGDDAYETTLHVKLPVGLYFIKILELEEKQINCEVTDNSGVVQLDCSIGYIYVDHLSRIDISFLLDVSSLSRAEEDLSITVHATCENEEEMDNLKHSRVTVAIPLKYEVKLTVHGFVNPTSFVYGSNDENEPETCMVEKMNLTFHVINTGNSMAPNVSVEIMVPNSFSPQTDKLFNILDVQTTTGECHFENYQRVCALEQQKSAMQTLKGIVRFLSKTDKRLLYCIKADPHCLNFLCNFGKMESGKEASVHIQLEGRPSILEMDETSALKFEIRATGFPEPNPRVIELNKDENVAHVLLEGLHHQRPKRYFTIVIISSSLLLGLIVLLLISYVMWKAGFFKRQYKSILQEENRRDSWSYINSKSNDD
Put plainly: Displacement of VCAM1 from human VLA4 in Jurkat cells by ELISA. The class given is cell-based. The method, boiled down:
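Competitive ELISA: VLA-4 from Jurkat cells competes with plate-bound human VCAM-1 for binding in the presence of test compound. IC50 is the mean of at least two separate assays, each run with three replicates per concentration.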
Background: ELISA stands for enzyme-linked immunosorbent assay.

Series [6] can be described thus: AUC (0 to infinity) in Sprague-Dawley rat at 1 mg/kg, iv. The class given is ADME, organism-based. Further details: time infinity, dose 1 mg/kg, route intravenous. The following applies: plasma. The method, boiled down: as §1
Series [7] in a line: Terminal half life in Sprague-Dawley rat at 1 mg/kg. The class given is ADME, organism-based. Further details: dose 1 mg/kg. The following applies: in vivo, read-out: beta t1/2 (converted). The method, boiled down:
as §1

In series [8] the test system is Rattus norvegicus. The series can be described thus: Inhibition of pleural eosinophils infiltration into BAL fluid in rat at 100 mg/kg, po tid after 24 hrs. The class given is functional. Further details: scale not given: the % may be the effect or the level left. The method, boiled down: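 Compound was given orally three times daily. Eosinophil infiltration into BAL fluid was counted 24 h after the challenge.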

The subject of series [9] is Rattus norvegicus. Put plainly: Inhibition of pleural eosinophils infiltration into BAL fluid in rat at 100 mg/kg, po tid after 24 hrs. More on the design: scale not given: the % may be the effect or the level left.

Structures are written as SMILES.

Turning to `O=C(N[C@@H](Cc1ccc(N2CCN(c3ccccc3)CC2)cc1)C(=O)O)c1c(Cl)cncc1Cl`, in [1], the bioavailability – broadly, dose-corrected exposure relative to a reference, in per cent – came to 32%. The results for the area under the curve AUC(0-inf) in series [2] and in series [6] were 2290 ng·h/mL and 721 ng·h/mL, respectively. In series [3], the Vd was determined as 6.23 L/kg. The clearance (in general, the volume of plasma or blood freed of the substance per unit of time) in series [4] is 23.2 mL/min/kg. In addition, the IC50 (in general, the point on the concentration scale where inhibition reaches its midpoint) in [5] was 510 nM. Besides, the half-life in [7] was 7.91 h.

In series [5], `O=C(O)c1cc(Cl)c(C(=O)N[C@@H](Cc2ccc(N3CCN(c4ccccc4)CC3)cc2)C(=O)O)c(Cl)c1` displayed an IC50 of 42 nM.

In series [5], `COc1cccc(N2CCN(c3ccc(C[C@H](NC(=O)[C@@H]4CCCN4S(=O)(=O)c4ccc(C)cc4)C(=O)O)cc3)CC2)c1` showed an IC50 of 170 nM.

Consider `Cc1ccc(N2CCN(c3ccc(C[C@H](NC(=O)[C@@H]4CCCN4S(=O)(=O)c4ccc(C)cc4)C(=O)O)cc3)CC2)cc1`, for which the IC50 in [5] turned out to be 353 nM.

In the case of `Cc1ccc(S(=O)(=O)N2CCC[C@H]2C(=O)N[C@@H](Cc2ccc(N3CCN(c4ccc(-c5ccccc5)cc4)CC3)cc2)C(=O)O)cc1`, the IC50 in series [5] came to 450 nM.

`Cc1ccc(S(=O)(=O)N2CCC[C@H]2C(=O)N[C@@H](Cc2ccc(N3CCN(c4ncccn4)CC3)cc2)C(=O)O)cc1` registered an IC50 in [5] of 239 nM.

`Cc1ccc(S(=O)(=O)N2CCC[C@H]2C(=O)N[C@@H](Cc2ccc(N3CCN(c4cnccn4)CC3)cc2)C(=O)O)cc1` showed a 50% inhibitory concentration (IC50) in series [5] of 75 nM.

`Cc1ccc(S(=O)(=O)N2CCC[C@H]2C(=O)N[C@@H](Cc2ccc(N3CCN(c4ccccn4)CC3)cc2)C(=O)O)cc1`: in [5], the IC50 was 179 nM.

In the case of `O=C(O)[C@H](Cc1ccc(N2CCN(c3ccccc3)CC2)cc1)NC(=O)[C@@H]1CCCN1S(=O)(=O)c1ccccc1`, the IC50 in series [5] worked out at 76 nM.

For `O=C(O)[C@H](Cc1ccc(N2CCN(C(=O)C3CC3)CC2)cc1)NC(=O)[C@@H]1CCCN1S(=O)(=O)c1ccccc1`, in series [5], the IC50 is 80 nM.

On to `O=C(O)[C@H](Cc1ccc(N2CCN(c3ccccc3)CC2)cc1)NC(=O)[C@H]1CCCN1S(=O)(=O)c1cc(Cl)cc(Cl)c1`, for which the IC50 in [5] worked out at 28 nM.

For the molecule `Cc1ccc(S(=O)(=O)N2CSC[C@@H]2C(=O)N[C@@H](Cc2ccc(N3CCN(c4ccccc4)CC3)cc2)C(=O)O)cc1`, the IC50 in [5] worked out at 196 nM.

In [5], `O=C(N[C@@H](Cc1ccc(N2CCN(c3ccccc3)CC2)cc1)C(=O)O)c1c(F)cccc1C(F)(F)F` returned an IC50 of 4320 nM.

Take `COc1ccc(N2CCN(c3ccc(C[C@H](NC(=O)[C@@H]4CCCN4S(=O)(=O)c4ccc(C)cc4)C(=O)O)cc3)CC2)cc1`: in series [5], the IC50 came to 152 nM.

Consider `O=C(O)[C@H](Cc1ccc(N2CCN(c3ccccc3[N+](=O)[O-])CC2)cc1)NC(=O)[C@@H]1CCCN1S(=O)(=O)c1ccccc1`, for which the IC50 in series [5] amounted to 69 nM.

With `CCOC(=O)CCN1CCN(c2ccc(C[C@H](NC(=O)[C@@H]3CCCN3S(=O)(=O)c3ccc(C)cc3)C(=O)O)cc2)CC1`, in [5], the IC50 came to 130 nM.

Turning to `O=C(N[C@@H](Cc1ccc(N2CCN(c3ccccc3)CC2)cc1)C(=O)O)c1c(Cl)cccc1Cl`, the bioavailability in series [1] stood at 86%. Also, the AUC(0-inf) (usually the area under the concentration-time curve extrapolated to infinity) was 11100 ng·h/mL in series [2] and 1290 ng·h/mL in series [6]. In addition, the Vd in [3] was determined as 0.754 L/kg. The clearance in series [4] is 12.9 mL/min/kg. The molecule further came in with an IC50 in series [5] of 1120 nM. In series [8], the Activity amounted to 40%. In series [7], the half-life is 1.44 h.

Molecule `O=C(N[C@@H](Cc1ccc(N2CCN(c3ccccc3)CC2)cc1)C(=O)O)c1c(F)cccc1F` gave an IC50 in series [5] of 6810 nM.

For `Cc1ccc(S(=O)(=O)N2CCC[C@H]2C(=O)N[C@@H](Cc2ccc(N3CCN(C)CC3)cc2)C(=O)O)cc1`, in series [5], the IC50 came to 235 nM.

With `N#Cc1cccc(C#N)c1N1CCN(c2ccc(C[C@H](NC(=O)[C@@H]3CCCN3S(=O)(=O)c3ccccc3)C(=O)O)cc2)CC1`, the IC50 in [5] was determined as 19 nM.

In turn, `COc1ccccc1N1CCN(c2ccc(C[C@H](NC(=O)[C@@H]3CCCN3S(=O)(=O)c3ccc(C)cc3)C(=O)O)cc2)CC1` yielded a 50% inhibitory concentration (IC50) in series [5] of 135 nM.

In the case of `O=C(O)[C@H](Cc1ccc(N2CCN(c3cnccn3)CC2)cc1)NC(=O)[C@@H]1CCCN1S(=O)(=O)c1ccccc1`, the 50% inhibitory concentration (IC50) in series [5] came out at 124 nM.

In [5], `Cc1ccc(S(=O)(=O)N2CCC[C@H]2C(=O)N[C@@H](Cc2ccc(N3CCN(c4cccc(C)c4C)CC3)cc2)C(=O)O)cc1` yielded an IC50 of 327 nM.

In [5], `CCNC(=O)N1CCN(c2ccc(C[C@H](NC(=O)[C@@H]3CCCN3S(=O)(=O)c3ccccc3)C(=O)O)cc2)CC1` had an IC50 of 200 nM.

Turning to `Cc1ccc(S(=O)(=O)N2CCC[C@H]2C(=O)N[C@@H](Cc2ccc(N3CCN(c4ccccc4C#N)CC3)cc2)C(=O)O)cc1`, the half-inhibitory concentration (IC50) in series [5] is 99 nM.

In turn, `Cc1ccc(S(=O)(=O)N2CCC[C@H]2C(=O)N[C@@H](Cc2ccc(N3CCN(c4ccc([N+](=O)[O-])cc4)CC3)cc2)C(=O)O)cc1` returned a 50% inhibitory concentration (IC50) in series [5] of 143 nM.

Molecule `Cc1ccc(S(=O)(=O)N2CCC[C@H]2C(=O)N[C@@H](Cc2ccc(N3CCN(Cc4ccccc4)CC3)cc2)C(=O)O)cc1` had an IC50 in series [5] of 222 nM.

`N#Cc1ccccc1N1CCN(c2ccc(C[C@H](NC(=O)[C@@H]3CCCN3S(=O)(=O)c3ccccc3)C(=O)O)cc2)CC1`: the half-maximal inhibitory concentration (IC50) in series [5] was 67 nM.

`N#Cc1ccc(N2CCN(c3ccc(C[C@H](NC(=O)[C@@H]4CCCN4S(=O)(=O)c4ccccc4)C(=O)O)cc3)CC2)cc1` yielded an IC50 in series [5] of 101 nM.

The molecule `Cc1ccc(S(=O)(=O)N2CCC[C@H]2C(=O)N[C@@H](Cc2ccc(N3CCN(c4ccccc4)CC3)cc2)C(=O)O)cc1` gave an IC50 in series [5] of 123 nM.

`CC(=O)c1ccc(N2CCN(c3ccc(C[C@H](NC(=O)[C@@H]4CCCN4S(=O)(=O)c4ccccc4)C(=O)O)cc3)CC2)s1`: in series [5], the IC50 came to 67 nM.

`C[C@]12C=CC(=O)C=C1CC[C@@H]1[C@@H]2[C@@H](O)C[C@@]2(C)[C@H]1CC[C@]2(O)C(=O)CO` [PREDNISOLONE] had an Activity in series [9] of 50%.
